Results taken from ChEMBL document CHEMBL3397016, “SAR-studies of γ-secretase modulators with PPARγ-agonistic and 5-lipoxygenase-inhibitory activity for Alzheimer's disease” (Bioorg Med Chem Lett, 2015).
Values belong to the compound of their own block, whether it stands above or below them. Calls of active or inactive are those of the source. The rule behind the calls is not given here.

Key:
[1] = target: NOTCH-1 signaling (Neurogenic locus notch homolog protein 1) (Homo sapiens, UniProt P46531); assay: Inhibition of NOTCH-1 signaling (unknown origin) expressed in CHO cells at 0.5 uM after 24 hrs by dual luciferase reporter gene assay; format: cell-based; details: CHO cells expressing NOTCH-1
Method in brief: (§1)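 Dual luciferase Notch reporter read-out in CHO cells. Test compounds were run at 5–50 µM. The γ-secretase inhibitor LY-411575 was run at 0.5 µM as the reference treatment.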

[2] = target: T1, Prostaglandin G/H synthase 1 (Ovis aries, UniProt P05979); assay: Inhibition of ovine COX1-mediated 12-HHT formation preincubated for 5 mins before arachidonic acid addition by HPLC analysis
T1 sequence (P05979 whole entry): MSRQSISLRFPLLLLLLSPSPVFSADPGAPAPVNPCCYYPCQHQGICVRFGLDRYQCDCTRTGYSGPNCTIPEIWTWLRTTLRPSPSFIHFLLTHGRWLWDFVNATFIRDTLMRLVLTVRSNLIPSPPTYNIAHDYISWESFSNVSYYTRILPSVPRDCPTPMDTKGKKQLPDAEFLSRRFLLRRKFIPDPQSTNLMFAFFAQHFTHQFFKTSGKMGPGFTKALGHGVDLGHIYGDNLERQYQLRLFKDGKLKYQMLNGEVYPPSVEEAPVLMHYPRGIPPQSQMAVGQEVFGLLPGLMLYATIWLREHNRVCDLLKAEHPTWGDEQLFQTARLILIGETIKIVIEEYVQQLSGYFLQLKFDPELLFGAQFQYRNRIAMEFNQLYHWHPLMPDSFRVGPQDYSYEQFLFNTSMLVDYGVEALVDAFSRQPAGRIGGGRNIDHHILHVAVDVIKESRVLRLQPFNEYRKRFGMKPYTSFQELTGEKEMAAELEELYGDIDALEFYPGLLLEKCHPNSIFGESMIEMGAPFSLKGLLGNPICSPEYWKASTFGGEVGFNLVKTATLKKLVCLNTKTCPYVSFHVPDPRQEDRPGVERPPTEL
Method in brief: (§2)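 Cell-free enzyme assays. Data given either as IC50 or as remaining enzyme activity at 10 µM test concentration.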

Presenilin-1 [3] = target: T2, Presenilin-1 (Homo sapiens, UniProt P49768); assay: Inhibition of wild-type human presenilin-1 stably overexpressed in CHO cells co-expressing wild-type human amyloid precursor protein assessed as inhibition of amyloid beta 42 formation after 24 hrs by ELISA; format: cell-based
[4] = target: T3, Peroxisome proliferator-activated receptor gamma (Homo sapiens) (UniProt P37231); assay: Activation of human PPARgamma ligand binding domain expressed in COS7 cells by dual luciferase reporter gene assay relative to 1 uM pioglitazone; format: cell-based; details: COS-7
T3 sequence (whole entry): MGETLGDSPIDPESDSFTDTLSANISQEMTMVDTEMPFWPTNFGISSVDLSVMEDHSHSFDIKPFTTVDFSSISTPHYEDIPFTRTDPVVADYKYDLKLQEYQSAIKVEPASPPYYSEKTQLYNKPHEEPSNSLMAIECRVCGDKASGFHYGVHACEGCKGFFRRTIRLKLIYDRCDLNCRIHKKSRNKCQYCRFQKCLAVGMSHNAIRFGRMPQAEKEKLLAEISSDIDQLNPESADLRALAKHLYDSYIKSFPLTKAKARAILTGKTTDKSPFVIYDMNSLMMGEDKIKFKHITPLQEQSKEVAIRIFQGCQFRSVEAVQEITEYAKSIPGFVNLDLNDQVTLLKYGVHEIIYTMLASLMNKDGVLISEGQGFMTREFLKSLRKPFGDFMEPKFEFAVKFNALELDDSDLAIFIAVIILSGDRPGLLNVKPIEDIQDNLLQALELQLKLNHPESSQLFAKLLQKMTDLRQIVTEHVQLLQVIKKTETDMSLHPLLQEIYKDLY

Prostaglandin E synthase = target: T4, Prostaglandin E synthase (Homo sapiens, UniProt O14684); assay: Inhibition of mPGES-1-mediated PGE2 formation in interleukin-1beta-stimulated human A549 microsomal membranes preincubated for 15 mins before PGH2 addition by RP-HPLC analysis
T4 sequence (O14684 whole entry): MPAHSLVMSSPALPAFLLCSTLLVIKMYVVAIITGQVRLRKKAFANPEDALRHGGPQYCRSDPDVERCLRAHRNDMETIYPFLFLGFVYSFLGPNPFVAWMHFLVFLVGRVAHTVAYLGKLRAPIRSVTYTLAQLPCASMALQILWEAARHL

Presenilin-1 [5] = target: T2, Presenilin-1; assay: Activation of wild-type human presenilin-1 stably overexpressed in CHO cells co-expressing wild-type human amyloid precursor protein assessed as amyloid beta 38 formation after 24 hrs by ELISA; format: cell-based
[6] = target: T5, Prostaglandin G/H synthase 1 (Ovis aries) (UniProt P05979); assay: Inhibition of ovine COX1-mediated 12-HHT formation assessed as remaining activity at 10 uM preincubated for 5 mins before arachidonic acid addition by HPLC analysis; method in brief: as §2
T5 sequence (whole entry): T1 sequence (P05979 whole entry)

[7] = target: T6, Peroxisome proliferator-activated receptor gamma (Homo sapiens, UniProt P37231); assay: Activation of human PPARgamma ligand binding domain expressed in COS7 cells by dual luciferase reporter gene assay; format: cell-based, COS-7
T6 sequence (P37231 whole entry): T3 sequence (whole entry)

[8] = target: T7, Prostaglandin G/H synthase 2 (Homo sapiens) (UniProt P35354); assay: Inhibition of human recombinant COX2-mediated 12-HHT formation assessed as remaining activity at 10 uM preincubated for 5 mins before arachidonic acid addition by HPLC analysis; method in brief: as §2
T7 sequence (whole entry): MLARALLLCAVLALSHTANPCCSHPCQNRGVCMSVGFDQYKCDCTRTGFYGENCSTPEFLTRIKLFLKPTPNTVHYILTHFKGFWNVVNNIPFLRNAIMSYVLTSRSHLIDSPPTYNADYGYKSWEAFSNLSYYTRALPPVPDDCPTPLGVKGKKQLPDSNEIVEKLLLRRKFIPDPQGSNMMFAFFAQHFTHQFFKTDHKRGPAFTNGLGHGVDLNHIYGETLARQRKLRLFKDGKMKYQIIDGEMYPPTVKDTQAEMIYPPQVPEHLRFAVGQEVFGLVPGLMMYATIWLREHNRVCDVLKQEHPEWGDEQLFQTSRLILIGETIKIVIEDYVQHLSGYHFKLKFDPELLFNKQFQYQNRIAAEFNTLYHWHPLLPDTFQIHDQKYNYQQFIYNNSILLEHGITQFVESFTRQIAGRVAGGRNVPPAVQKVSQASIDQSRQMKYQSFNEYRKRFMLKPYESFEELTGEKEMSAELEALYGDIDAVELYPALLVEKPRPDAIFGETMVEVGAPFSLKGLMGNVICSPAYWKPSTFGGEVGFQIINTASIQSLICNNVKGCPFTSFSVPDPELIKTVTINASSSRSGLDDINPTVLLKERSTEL

[9] = target: T8, Polyunsaturated fatty acid 5-lipoxygenase (Homo sapiens, UniProt P09917); assay: Inhibition of 5-LO in human PMNL assessed as reduction in 5-LO product formation pre-incubated for 15 mins before addition of arachidonic acid substrate by HPLC analysis; details: read-out: IC50
T8 sequence (P09917 whole entry): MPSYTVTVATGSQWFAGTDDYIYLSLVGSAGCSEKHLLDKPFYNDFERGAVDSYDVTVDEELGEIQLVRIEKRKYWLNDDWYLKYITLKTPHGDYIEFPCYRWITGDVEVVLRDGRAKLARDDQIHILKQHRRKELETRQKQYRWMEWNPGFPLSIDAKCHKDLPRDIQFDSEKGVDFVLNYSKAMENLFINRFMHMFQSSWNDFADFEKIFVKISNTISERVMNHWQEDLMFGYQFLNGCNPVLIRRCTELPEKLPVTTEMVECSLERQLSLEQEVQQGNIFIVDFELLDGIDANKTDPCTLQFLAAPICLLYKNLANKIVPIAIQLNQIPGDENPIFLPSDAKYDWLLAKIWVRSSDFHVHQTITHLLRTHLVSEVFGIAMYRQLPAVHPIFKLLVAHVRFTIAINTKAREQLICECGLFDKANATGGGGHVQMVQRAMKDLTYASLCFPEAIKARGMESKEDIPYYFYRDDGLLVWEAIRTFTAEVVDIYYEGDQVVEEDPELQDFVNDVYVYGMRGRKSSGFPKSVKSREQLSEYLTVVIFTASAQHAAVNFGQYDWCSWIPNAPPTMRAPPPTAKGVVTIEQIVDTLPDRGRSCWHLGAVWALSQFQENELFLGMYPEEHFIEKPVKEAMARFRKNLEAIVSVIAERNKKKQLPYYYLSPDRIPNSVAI

[10] = target: T9, Prostaglandin G/H synthase 2 (Homo sapiens, UniProt P35354); assay: Inhibition of human recombinant COX2-mediated 12-HHT formation preincubated for 5 mins before arachidonic acid addition by HPLC analysis; method in brief: as §2
T9 sequence (P35354 whole entry): T7 sequence (whole entry)

[11] = Cytotoxicity against human Jurkat cells assessed as reduction in cell viability up to 30 uM after 24 to 48 hrs by MTT assay; format: cell-based; details: read-out: INH
[12] = Cytotoxicity against CHO cells assessed as cell viability up to 30 uM after 24 hrs by alamar blue assay; format: cell-based, Cricetulus griseus; details: chinese hamster, read-out: Activity
[13] = target: T3, Peroxisome proliferator-activated receptor gamma (Homo sapiens); assay: Activation of human PPARgamma ligand binding domain expressed in COS7 cells at 6 uM by dual luciferase reporter gene assay; format: cell-based; details: COS-7
[14] = target: T3, Peroxisome proliferator-activated receptor gamma (Homo sapiens); assay: Activation of human PPARgamma ligand binding domain expressed in COS7 cells at 3 uM by dual luciferase reporter gene assay; format: cell-based; details: COS-7
[15] = target: Neurogenic locus notch homolog protein 1 (Homo sapiens, UniProt P46531); assay: Inhibition of NOTCH-1 signaling (unknown origin) expressed in CHO cells at 5 to 50 uM after 24 hrs by dual luciferase reporter gene assay; format: cell-based; method in brief: as §1
[16] = target: T3, Peroxisome proliferator-activated receptor gamma (Homo sapiens); assay: Activation of human PPARgamma ligand binding domain expressed in COS7 cells at 10 uM by dual luciferase reporter gene assay; format: cell-based; details: COS-7
Gamma-secretase = assay: Inhibition of CHAPSO-solubilized gamma-secretase isolated from human SH-SY5Y P2 cell membranes assessed as reduction in Abeta(1 to 42) peptide generation from recombinant C100Flag substrate by electrochemiluminescence assay

Sequence of Neurogenic locus notch homolog protein 1 (P46531 whole entry, the tested form may be a part): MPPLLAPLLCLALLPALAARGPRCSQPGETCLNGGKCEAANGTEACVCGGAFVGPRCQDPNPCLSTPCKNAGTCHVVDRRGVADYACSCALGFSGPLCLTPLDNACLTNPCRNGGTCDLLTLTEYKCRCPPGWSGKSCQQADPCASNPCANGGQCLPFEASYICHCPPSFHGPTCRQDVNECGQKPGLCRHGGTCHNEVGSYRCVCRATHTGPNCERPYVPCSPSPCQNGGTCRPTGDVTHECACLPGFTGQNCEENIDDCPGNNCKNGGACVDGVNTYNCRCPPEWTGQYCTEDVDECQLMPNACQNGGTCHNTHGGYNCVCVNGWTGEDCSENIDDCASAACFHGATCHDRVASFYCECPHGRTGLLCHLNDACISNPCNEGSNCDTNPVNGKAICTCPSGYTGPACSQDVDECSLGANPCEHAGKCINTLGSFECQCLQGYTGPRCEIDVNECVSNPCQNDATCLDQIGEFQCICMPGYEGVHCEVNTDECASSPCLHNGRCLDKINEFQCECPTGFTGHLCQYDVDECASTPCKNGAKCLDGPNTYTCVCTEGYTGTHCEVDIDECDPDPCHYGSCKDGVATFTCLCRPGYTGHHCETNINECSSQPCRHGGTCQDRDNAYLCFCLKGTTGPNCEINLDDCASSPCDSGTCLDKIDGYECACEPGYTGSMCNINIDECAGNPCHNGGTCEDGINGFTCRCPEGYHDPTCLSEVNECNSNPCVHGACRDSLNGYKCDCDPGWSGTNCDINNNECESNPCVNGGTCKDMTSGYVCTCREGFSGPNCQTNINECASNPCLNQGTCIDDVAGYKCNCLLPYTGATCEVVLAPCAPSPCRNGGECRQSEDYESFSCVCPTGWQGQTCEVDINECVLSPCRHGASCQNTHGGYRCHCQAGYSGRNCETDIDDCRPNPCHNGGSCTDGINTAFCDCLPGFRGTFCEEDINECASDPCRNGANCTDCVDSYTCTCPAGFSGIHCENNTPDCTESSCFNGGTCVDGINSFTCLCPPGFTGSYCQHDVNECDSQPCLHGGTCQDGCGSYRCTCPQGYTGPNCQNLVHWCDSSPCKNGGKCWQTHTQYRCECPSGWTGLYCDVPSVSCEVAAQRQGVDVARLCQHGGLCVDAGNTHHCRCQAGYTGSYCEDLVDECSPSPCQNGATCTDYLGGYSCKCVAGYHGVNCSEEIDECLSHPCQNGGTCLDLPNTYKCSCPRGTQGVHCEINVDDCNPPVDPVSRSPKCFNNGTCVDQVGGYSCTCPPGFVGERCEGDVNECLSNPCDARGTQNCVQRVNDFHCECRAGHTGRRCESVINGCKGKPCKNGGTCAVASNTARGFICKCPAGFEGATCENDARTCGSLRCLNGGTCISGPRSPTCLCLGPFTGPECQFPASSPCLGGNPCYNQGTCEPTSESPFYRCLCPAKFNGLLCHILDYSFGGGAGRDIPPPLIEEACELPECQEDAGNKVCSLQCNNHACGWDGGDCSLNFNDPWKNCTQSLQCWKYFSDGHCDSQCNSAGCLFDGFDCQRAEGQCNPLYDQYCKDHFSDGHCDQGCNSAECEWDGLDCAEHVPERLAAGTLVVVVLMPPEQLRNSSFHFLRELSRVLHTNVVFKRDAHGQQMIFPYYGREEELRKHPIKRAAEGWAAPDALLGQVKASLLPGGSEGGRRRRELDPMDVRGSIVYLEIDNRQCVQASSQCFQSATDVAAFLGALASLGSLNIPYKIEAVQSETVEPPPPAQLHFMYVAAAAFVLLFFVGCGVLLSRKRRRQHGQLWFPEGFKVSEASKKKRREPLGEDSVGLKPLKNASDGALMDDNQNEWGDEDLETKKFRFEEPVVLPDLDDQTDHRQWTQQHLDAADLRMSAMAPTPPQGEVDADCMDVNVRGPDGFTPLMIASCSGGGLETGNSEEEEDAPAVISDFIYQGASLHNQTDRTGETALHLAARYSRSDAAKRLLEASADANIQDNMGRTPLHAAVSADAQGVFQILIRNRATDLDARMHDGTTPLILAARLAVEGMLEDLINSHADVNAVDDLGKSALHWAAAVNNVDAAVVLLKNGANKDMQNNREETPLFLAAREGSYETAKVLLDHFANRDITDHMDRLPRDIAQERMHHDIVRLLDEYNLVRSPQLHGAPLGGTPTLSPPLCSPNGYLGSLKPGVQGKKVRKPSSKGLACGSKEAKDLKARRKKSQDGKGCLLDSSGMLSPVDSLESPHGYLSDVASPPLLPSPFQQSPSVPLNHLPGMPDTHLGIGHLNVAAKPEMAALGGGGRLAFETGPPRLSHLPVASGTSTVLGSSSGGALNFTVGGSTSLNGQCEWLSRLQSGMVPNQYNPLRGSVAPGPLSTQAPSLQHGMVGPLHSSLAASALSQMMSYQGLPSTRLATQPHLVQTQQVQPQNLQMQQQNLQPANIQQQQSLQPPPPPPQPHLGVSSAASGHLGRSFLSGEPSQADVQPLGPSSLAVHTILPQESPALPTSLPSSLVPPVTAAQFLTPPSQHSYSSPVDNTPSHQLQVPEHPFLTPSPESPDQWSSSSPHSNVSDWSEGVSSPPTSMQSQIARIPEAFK
Sequence of NOTCH-1 signaling (Neurogenic locus notch homolog protein 1) (P46531 whole entry): as the sequence (P46531 whole entry, the tested form may be a part) above

SMILES: C[C@H](NC(=O)[C@@H](O)c1cc(F)cc(F)c1)C(=O)N[C@@H]1C(=O)N(C)c2ccccc2-c2ccccc21
inhibition at 24 h, 0.5 µM [1]: > 75%

SMILES: CCCC/C(=C\c1cc(OCc2cc3ccccc3s2)ccc1OCc1ccc(C(F)(F)F)cc1)C(=O)O
IC50 [2]: > 10 µM
IC50 (Presenilin-1 [3]): 4600 nM
max activation [4]: inactive
IC50 (Prostaglandin E synthase): 9.2 µM
EC50 (Presenilin-1 [5]): 2100 nM
Activity [6]: 67.4%
EC50 ([7]; cos-7): Not Active
Activity [8]: 91.7%
IC50 [9]: 700 nM
IC50 [10]: > 10 µM
cytotoxicity [11]: > 50%

SMILES: CCCC/C(=C\c1cc(OCC2CCC(C(F)(F)F)CC2)ccc1OCc1ccc(C(F)(F)F)cc1)C(=O)O (stereo not drawn)
inhibition (INH) [15]: Not Active
IC50 [2]: > 10 µM
IC50 (Presenilin-1 [3]): 1000 nM
viability at 24 h [12]: > 50%
max activation [4]: 158%
IC50 (Prostaglandin E synthase): 2.5 µM
EC50 (Presenilin-1 [5]): 1100 nM
Activity [6]: 58%
EC50 ([7]; read-out: EC50): 2.16 µM
Activity [8]: 75.3%
IC50 [9]: 1700 nM
IC50 [10]: > 10 µM

SMILES: C[C@@H](C(=O)O)c1ccc(-c2ccccc2)c(F)c1 [TARENFLURBIL]
IC50 (Gamma-secretase): 307 µM

Now from value to compound, other results behind:

IC50 [2]: > 10 µM
IC50 (Presenilin-1 [3]): 790 nM
max activation [4]: 103%
IC50 (Prostaglandin E synthase): > 10 µM
EC50 (Presenilin-1 [5]): 1000 nM
Activity [6]: 62.4%
EC50 ([7]; read-out: EC50): 4.64 µM
Activity [8]: 77.3%
IC50 [9]: 300 nM
IC50 [10]: > 10 µM
SMILES: CCCC/C(=C\c1cc(OCc2cc(C(F)(F)F)cc(C(F)(F)F)c2)ccc1OCc1ccc(C(F)(F)F)cc1)C(=O)O
viability at 24 h [12]: > 50%

IC50 [2]: > 10 µM
IC50 (Presenilin-1 [3]): 1500 nM
Activity [13]: 72%
IC50 (Prostaglandin E synthase): 3.1 µM
EC50 (Presenilin-1 [5]): 1300 nM
Activity [6]: 66.3%
Activity [8]: 72.2%
Activity [14]: 21%
IC50 [9]: 500 nM
IC50 [10]: > 10 µM
SMILES: CCCC/C(=C\c1cc(OCCc2ccc(C(F)(F)F)cc2)ccc1OCc1ccc(C(F)(F)F)cc1)C(=O)O
cytotoxicity [11]: > 50%

inhibition (INH) [15]: Not Active
IC50 [2]: > 10 µM
IC50 (Presenilin-1 [3]): 630 nM
IC50 (Prostaglandin E synthase): 3 µM
EC50 (Presenilin-1 [5]): 1170 nM
Activity [6]: 69%
Activity [8]: 84.2%
IC50 [9]: 200 nM
IC50 [10]: > 10 µM
Activity [16]: 17%
SMILES: CCCC/C(=C\c1cc(OCc2ccc3nc(C(F)(F)F)cc(OC)c3c2)ccc1OCc1ccc(C(F)(F)F)cc1)C(=O)O
viability at 24 h [12]: > 50%
